Consider 167 variants from the RNAGym collection of RNA variant scans (doi:10.1101/gad.245936.114).

This sample holds only a part of the variants without activity.

B1: tRNA (parent)
chain: CUCUCGGUAGCCAAGUUGGUUUAAGGCGCAAGACUUUAAUUUAUCACUACGAAAUCUUGAGAUCGGGCGUUCGACUCGCCCCCGGGAGAUUUUUUCCUCGAGCAA

Variants of B1 are the subject of this series. Put plainly: nonsense suppression (GFP-seq) (ratio to wild type); higher = more function; SUP4oc tRNA, yeast GFP reporter sort-seq. Summed up: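 Sorted GFP/RFP bins of yeast were each Illumina-sequenced with a phred ≥30 cutoff; the cells held a genome-integrated ochre-suppressor tRNA variant from a library with ~3% random mutations, a galactose-driven GFP ochre reporter, and RFP. Culture was in raffinose/galactose medium containing 80 mg/L adenine. Nonsense suppression, termed GFPSEQ, is the median GFP/RFP of the bins weighted by each variant's estimated cell share per bin, relative to the unmutated parent tRNA, for variants reaching ≥100 reads and ≥30 cells.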
As for A24G C29U, the nonsense suppression stood at 0.0384.
For A24C A89C, the nonsense suppression worked out at 0.0925.
Take A24C U58C: the nonsense suppression worked out at 0.034.
Consider C27U C80U, for which the nonsense suppression is 0.0446.
Regarding G25A G32U, the nonsense suppression is at most 0.026.
The same measure for G25A C56G C79U: at most 0.026.
G26C U57A G73A: the nonsense suppression is at most 0.026.
To C27U G85A belongs 0.207.
To G26A A31C belongs at most 0.026; to G25U C56A G86U, at most 0.026; to G28C C34A C68G A89U, at most 0.026.
Take G28C C34A C68G A89G: the nonsense suppression was at most 0.026.
To G28C C79A G85C belongs 0.0328; to G25U C34A U71A U76A, at most 0.026; to A24U A60G, 0.0422.
The same measure for A24U A60U: 0.0572.
The same measure for G26U A31G A54U U57C G73C: at most 0.026.
For A24G G85A, the nonsense suppression came to 0.189.
The same measure for C29A U57A G73A: at most 0.026; for C27G A87G: 0.0273.
To G26C C34U G61A C82A G85C G86A belongs at most 0.026; to G25A U57C, at most 0.026.
To C27G C77G belongs at most 0.026; to A24U U58C G85A, at most 0.026.
Consider A24C G67U, for which the nonsense suppression stood at 0.0289.
As to A24C G26A A30U C80G C81G, the nonsense suppression is at most 0.026.
To C27A G84A G86C belongs at most 0.026.
As to C27G A74C G86A, the nonsense suppression is at most 0.026.
The same measure for A24U A30C C83A: at most 0.026.
For A24C C72U G84A, the nonsense suppression is at most 0.026.
To G28U A54U belongs at most 0.026; to C27A A33C G66U, at most 0.026; to C27A A30C A60G C77G C81A, at most 0.026.
To A24G A31G belongs 0.0322; to C27A U55G G61A C83G, at most 0.026; to G25A U70C G73U, at most 0.026.
The same measure for G25U A54U G78C: at most 0.026.
As for G25C, the nonsense suppression amounted to 0.185.
The same measure for G26A G65A G86A: at most 0.026; for A24C G88A: 0.0453; for A23U G86A: at most 0.026.
To C27G C80U C83A belongs at most 0.026; to C27U U55C C56A G88U, at most 0.026; to G26U A74C U76G, at most 0.026.
Consider G28C U57C, for which the nonsense suppression is 0.0349.
For the variant G28C U57A, the nonsense suppression stood at 0.0447.
Turning to A24U G84C, the nonsense suppression was 0.107.
Take A24U G84A: the nonsense suppression is 0.0448.
To G25U U63G belongs 0.0371.
The same measure for G28A C81U: 1.2; for G26A C77G: at most 0.026; for G28A A54U: 1.1.
Consider G28A A54C, for which the nonsense suppression was 0.878.
To C29A C72A U76A belongs at most 0.026.
Consider C27U, for which the nonsense suppression came to 0.183.
The same measure for C29A C75U: 0.0265; for G25A C75G G78A: at most 0.026.
To C27U G59U G61U G66U belongs at most 0.026; to G28A G78C, 0.0938; to G25C C75A, 0.826.
To C27G G28A belongs at most 0.026; to A24U U63A, 0.119; to A24U U63C, 0.0344.
On to G26U C34U, for which the nonsense suppression was at most 0.026.
As for A24U U35A, the nonsense suppression is at most 0.026.
The same measure for A24G G59C: at most 0.026.
The same measure for A24G G59A: at most 0.026; for A24C G26U: 0.038.
To G28A C82U belongs 1.15; to G28A A31G G73C, at most 0.026.
Turning to A24C U70A, the nonsense suppression is at most 0.026.
In the case of G25C U63A, the nonsense suppression was at most 0.026.
The same measure for G28A G66A: 0.152.
On to A23U G78U, for which the nonsense suppression came out at 0.0382.
To G26U G69U C79U belongs at most 0.026; to A24U C80U, 0.192; to A24C U55C, 0.365.
G25U C75U: the nonsense suppression is at most 0.026.
The same measure for G25U A60G G61A: at most 0.026; for A24U C72G: 0.03.
For A23U U55C A60C G69U G85C, the nonsense suppression was at most 0.026.
In the case of G28U U71G, the nonsense suppression was at most 0.026.
The same measure for C27U G28A: 0.0265; for A24G A60G: 0.0307.
As to G25A G61A G84C, the nonsense suppression was at most 0.026.
To G26C U55A belongs at most 0.026.
With G26C U55C, the nonsense suppression turned out to be 0.0525.
To G28C A60U U70C belongs at most 0.026.
The same measure for G25A G59C U63C: at most 0.026; for G28A U63C G85U: 0.0331.
The same measure for C27U A30U G85C: at most 0.026.
On to G25U A60C, for which the nonsense suppression is at most 0.026.
For the variant G25C C68U, the nonsense suppression stood at 0.031.
To A24G A30U U70G C72A belongs at most 0.026.
To C27G C79A belongs at most 0.026.
Take G25U U63C C79A: the nonsense suppression is at most 0.026.
The same measure for G25A G73A: 0.0508; for G28U U35A: at most 0.026.
To C27A U55C belongs 0.0902; to C27G G73C, at most 0.026; to C27A G59U, at most 0.026.
G25U G28U C29G C72G C81A: the nonsense suppression was at most 0.026.
Take C27U C77A: the nonsense suppression is at most 0.026.
The same measure for C27A G78U: 0.0309; for A24C G73C G84C: at most 0.026; for G26U G61A: at most 0.026.
In the case of C27U A31U, the nonsense suppression turned out to be 0.0324.
In the case of C27G U57C G59U G86U, the nonsense suppression is at most 0.026.
To C27A C83G G84C belongs at most 0.026.
G26A C27G: the nonsense suppression was at most 0.026.
The same measure for G26A C27A: at most 0.026.
To G28U A60C belongs 0.669.
As for C27A U35C G66C G88C, the nonsense suppression was at most 0.026.
Turning to A24C G32U, the nonsense suppression came to 0.043.
As for G28A A31G, the nonsense suppression is 0.98.
To G28C G84C belongs 0.239; to G26U C27G A30G U57G C64U G65C, at most 0.026; to A24C U76C, 0.88.
The same measure for C27U G65A: 0.0374.
The same measure for C27U G65U: at most 0.026.
As to G26U A31C G65C, the nonsense suppression is at most 0.026.
The same measure for G28A G84A: at most 0.026; for G25C A54U: 0.0708; for A24U A87G: 0.147.
In the case of G26C G78U C82A, the nonsense suppression is at most 0.026.
A24U G61C: the nonsense suppression was at most 0.026.
As for A24U G61A, the nonsense suppression stood at 0.124.
With A24C U71C, the nonsense suppression stood at 0.0704.
G28U C34A A87U: the nonsense suppression is at most 0.026.
Consider C27A U55A G85A, for which the nonsense suppression is at most 0.026.
The same measure for G28A C68U: 1.17.
For A24G C75A, the nonsense suppression was 0.24.
The same measure for A24G C75U: 0.185; for A24C C68U: 0.765; for C27U U63C: 0.0314.
C27G A31G A54U U70C G84A: the nonsense suppression is at most 0.026.
To G28A U76C belongs 1.09; to G28A U76G, at most 0.026; to A24C G84A, 0.478.
Consider G28A, for which the nonsense suppression came to 0.975.
To G28C belongs 1.17; to A24C A87G, 0.479.
Turning to A24C A87U, the nonsense suppression stood at 0.0833.
The same measure for A24C G65U: 0.0266; for A24C G65A: 0.0366.
Consider G28U A33U, for which the nonsense suppression is at most 0.026.
The same measure for G26U U70G C79U: at most 0.026; for G25U C34U G59A: 1.15.
To G25C A31C G73A belongs at most 0.026.
The same measure for C27G U58A U63A: at most 0.026; for C27U G61C: 0.0306; for C27U A31C G61C: at most 0.026.
For C27U A54C, the nonsense suppression is 0.0314.
The same measure for C27U A54U: 0.104; for G25A A30C: at most 0.026.
With G28A C56G A89C, the nonsense suppression was at most 0.026.
To A24C U71A G78C C80A A87G belongs at most 0.026; to A24C U71A G78C C80A A87U, at most 0.026; to G26U C64G, at most 0.026.
For A24C G69U, the nonsense suppression is at most 0.026.
With G26U U71G G85U, the nonsense suppression is at most 0.026.
To G28C G59A belongs at most 0.026; to C29A U55G, at most 0.026.
Regarding G26U G88C, the nonsense suppression was at most 0.026.
The same measure for G28C U71C: 0.112; for G28A G67A: 0.209; for G25C A30U: 0.0299.
